Measured values published in ChEMBL document CHEMBL1121799, “Beta-adrenoceptor stimulant properties of amidoalkylamino-substituted 1-aryl-2-ethanols and 1-(aryloxy)-2-propanols” (1981).

Legend:
Canis familiaris [1] = species: Canis familiaris; experiment: Intrinsic sympathomimetic activity (ISA, calculated as the percent of maximum change in heart rate (HR); type: functional, Canis lupus familiaris
In short: (§1)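 Same anesthetized, ventilated dog preparation with a pump-perfused left hind limb. An isoproterenol curve was run first. About 45 min later, once HR and HLPP had returned to control, cumulative iv doses of test compound in saline were given. ISA is the maximum HR or HLPP change produced by the compound, expressed as a percentage of the isoproterenol maximum.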

Canis familiaris [2] = species: Canis familiaris; experiment: Intrinsic sympathomimetic activity (ISA), calculated as the percent of maximum change in hind limb perfusion pressure (HLPP); type: functional, Canis lupus familiaris, Hindlimb; in short: as §1
Canis familiaris [3] = experiment: Effective dose required for the maximum heart rate in anesthetized dogs.; type: functional; details: Canis lupus familiaris
In short: (§2)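 Anesthetized dogs on pentobarbital (20 mg/kg iv, then 2 mg/kg iv every 30 min), ventilated with 40% O2 in air. Left hind limb pump-perfused from the abdominal aorta, heparin 500 IU/kg iv. HR from a lead II ECG-driven cardiotachometer. Arterial pCO2 held at 34-42 mmHg and pH 7.35-7.43. Cumulative iv doses in saline. ED50 taken from dose-response curves of peak HR or HLPP change.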

Canis familiaris [4] = experiment: Effective dose required for the maximum hind limb perfusion pressure(HLPP) in anesthetized dogs.; type: functional; details: Canis lupus familiaris, Hindlimb; in short: as §2
Canis familiaris [5] = species: Canis familiaris; experiment: Selectivity is expressed as the ratio of ED50 on hind limb perfusion pressure to the ED50 on heart rate; type: functional, Canis lupus familiaris
In short: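 Cardioselectivity is the ratio of ED50 for HLPP to ED50 for HR. Both come from cumulative iv dose-response curves in pentobarbital-anesthetized dogs with a pump-perfused hind limb and a cardiotachometer reading HR.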

SMILES	ISA (Canis familiaris [1]) [%]	ISA (Canis familiaris [2]) [%]	ED50 (Canis familiaris [3]) [µmol/kg]	ED50 (Canis familiaris [4]) [µmol/kg]	Selectivity (Canis familiaris [5])
O=C(Cc1ccccc1)NCCNCC(O)COc1ccc(O)cc1.O=C(O)C(=O)O (stereo not given)	40	40	0.027	0.09	3.3
O=C(NCCNCC(O)COc1ccc(O)c(CO)c1)Nc1ccccc1.O=C(O)C(=O)O (stereo not given)	42	32	0.045	0.112	2.5
CC(C)C(=O)NCCNCC(O)COc1ccc(O)c(CO)c1.O=C(O)C(=O)O (stereo not given)	26	30	0.043	0.27	6.3
CC(C)NCC(O)COc1ccc(O)c(CO)c1.O=C(O)C(=O)O (stereo not given)	44	55	0.067	0.098	1.5
CC(C)C(=O)NCCNCC(O)c1cc(O)cc(O)c1.O=C(O)C(=O)O (stereo not given)	89	100	0.035	0.105	3
O=C(NCCNCC(O)COc1cccc(O)c1)Nc1ccccc1.O=C(O)C(=O)O (stereo not given)	21	0	0.009	> 1.5	>170
O=C(NCCNCC(O)COc1ccc(O)cc1)Nc1ccccc1.O=C(O)C(=O)O (stereo not given)	52	45	0.058	0.165	2.8
CC(C)C(=O)NCCNCC(O)COc1ccc(O)cc1.O=C(O)C(=O)O (stereo not given)	30	40	0.02	0.078	3.9
CC(C)C(=O)NCCNCC(O)COc1cccc(O)c1.O=C(O)C(=O)O (stereo not given)	25	33	0.209	0.26	1.2
CC(C)NCC(O)COc1cc(O)cc(O)c1.O=C(O)C(=O)O (stereo not given)	32	25	0.012	0.012	1
O=C(NCCNCC(O)c1ccc(O)c(O)c1)Nc1ccccc1.O=C(O)C(=O)O (stereo not given)	100	100	0.0009	0.0054	6
CC(C)NCC(O)COc1ccc(O)c(O)c1.O=C(O)C(=O)O (stereo not given)	100	100	0.0012	0.0012	1
CC(C)C(=O)NCCNCC(O)c1ccc(O)c(O)c1.O=C(O)C(=O)O (stereo not given)	84	100	0.0025	0.006	2.4
O=C(NCCNCC(O)c1cc(O)cc(O)c1)Nc1ccccc1.O=C(O)C(=O)O (stereo not given)	80	100	0.755	0.755	1
O=C(NCCNCC(O)COc1ccc(O)c(O)c1)Nc1ccccc1.O=C(O)C(=O)O (stereo not given)	80	100	0.0041	0.1	24.4
CC(C)C(=O)NCCNCC(O)c1ccc(O)c(CO)c1.O=C(O)C(=O)O (stereo not given)	85	100	0.077	0.152	2
O=C(NCCNCC(O)COc1cc(O)cc(O)c1)Nc1ccccc1.O=C(O)C(=O)O (stereo not given)	28	0	0.041	> 5.5	>135
CC(C)C(=O)NCCNCC(O)COc1cc(O)cc(O)c1.O=C(O)C(=O)O (stereo not given)	19	18	0.019	0.016	0.8
CC(C)C(=O)NCCNCC(O)c1cccc(O)c1.O=C(O)C(=O)O (stereo not given)	75	75	0.038	0.132	3.5
O=C(NCCNCC(O)c1ccc(O)cc1)Nc1ccccc1.O=C(O)C(=O)O (stereo not given)	71	70	0.098	0.228	2.3
CC(C)C(=O)NCCNCC(O)COc1ccc(O)c(O)c1.O=C(O)C(=O)O (stereo not given)	100	100	0.0016	0.0016	1
O=C(NCCNCC(O)c1ccc(O)c(CO)c1)Nc1ccccc1.O=C(O)C(=O)O (stereo not given)	76	88	0.038	0.304	8
